Tests used:
[1] = target: Mitogen-activated protein kinase 14 (Homo sapiens, UniProt Q16539); assay: Inhibition of p38alpha
PBMC = assay: Inhibition of LPS-stimulated TNFalpha production in human PBMCs; format: functional, cell-based
In short: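 PBMCs from heparinized healthy-volunteer blood isolated by Ficoll-Hypaque and resuspended at 5 × 10⁶/mL in RPMI with 10% FBS. Cells preincubated with compound for 5 min at rt, then stimulated with LPS (200 ng/mL stock) for 6 h at 37 °C. TNF-α in medium measured by ELISA. IC50 derived by linear regression.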

Mus musculus = assay: Inhibition of LPS-induced TNFalpha production in BALB/c mouse at 10 mg/kg, po relative to control; format: functional
In short: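 Female BALB/c mice, 6–8 weeks old, n = 8 per group, given 10 mg/kg by oral gavage in PEG 300; vehicle controls received PEG300 alone. LPS (E. coli O111:B4, 50 µg/kg) given ip 30 min after dosing. Blood taken 90 min after LPS and serum TNF-α measured by ELISA. Inhibition relative to vehicle, means SD, ANOVA.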

Chain of Mitogen-activated protein kinase 14 (Q16539 whole entry): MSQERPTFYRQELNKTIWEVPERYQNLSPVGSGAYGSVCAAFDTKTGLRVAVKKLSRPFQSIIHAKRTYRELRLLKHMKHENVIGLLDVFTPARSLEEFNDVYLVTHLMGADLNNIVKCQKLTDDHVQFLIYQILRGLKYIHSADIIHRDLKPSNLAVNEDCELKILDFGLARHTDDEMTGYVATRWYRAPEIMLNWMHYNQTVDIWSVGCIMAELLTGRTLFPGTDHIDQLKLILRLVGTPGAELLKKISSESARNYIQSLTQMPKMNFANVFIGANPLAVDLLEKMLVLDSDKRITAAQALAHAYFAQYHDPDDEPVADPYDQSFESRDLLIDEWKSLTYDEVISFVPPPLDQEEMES

Row | SMILES | IC50 [1] | Ki [1] | IC50 (PBMC) | inhibition in vivo at 10 mg/kg (Mus musculus)
1 | Cc1ccc(NC(=O)c2c(Cl)cccc2Cl)cc1Nc1ncnn2cc(C(=O)N[C@@H](C)c3ccccc3)c(C)c12 | > 1000 nM | – | – | –
2 | Cc1ccc(NC(=O)c2cc(F)cc(N3CCOCC3)c2)cc1Nc1ncnn2cc(C(=O)O)c(C)c12 | 1 nM | – | > 1000 nM | –
3 | CCNC(=O)c1cn2ncnc(Nc3cc(NC(=O)c4cccc(-n5cccn5)c4)ccc3C)c2c1C | 123 nM | – | – | –
4 | Cc1ccc(NC(=O)c2cccc(N3CCOCC3)c2)cc1Nc1ncnn2cc(C(=O)N[C@@H](C)c3ccccc3)c(C)c12 | – | – | 29 nM | 87%
5 | Cc1ccc(NC(=O)c2cc(F)cc(N3CCOCC3)c2)cc1Nc1ncnn2cc(C(=O)N[C@@H](C)c3ccccc3)c(C)c12 | – | 0.54 nM | 2 nM | –
6 | COC[C@H](C)NC(=O)c1cn2ncnc(Nc3cc(NC(=O)c4ccc(C#N)cc4)ccc3C)c2c1C | – | – | 65 nM | –
7 | Cc1ccc(NC(=O)c2ccncc2)cc1Nc1ncnn2cc(C(=O)N[C@@H](C)c3ccccc3)c(C)c12 | 14 nM | – | 117 nM | –
8 | CNC(=O)c1cn2ncnc(Nc3cc(NC(=O)c4cc(F)cc(N5CCOCC5)c4)ccc3C)c2c1C | 4 nM | – | 14 nM | –
9 | Cc1ccc(NC(=O)c2cc(F)cc(N3CCOCC3)c2)cc1Nc1ncnn2cc(C(=O)NC(C)C)c(C)c12 | 5 nM | – | 6 nM | –
10 | COC[C@H](C)NC(=O)c1cn2ncnc(Nc3cc(NC(=O)c4cccc(N5CCOCC5)c4)ccc3C)c2c1C | 12 nM | – | 29 nM | –
11 | CCNC(=O)c1cn2ncnc(Nc3cc(NC(=O)c4ccnc(N5CCOCC5)c4)ccc3C)c2c1C | 2 nM | – | 287 nM | –
12 | Cc1cccc(C(=O)Nc2ccc(C)c(Nc3ncnn4cc(C(=O)N[C@@H](C)c5ccccc5)c(C)c34)c2)c1 | 94 nM | – | 259 nM | –
13 | CCNC(=O)c1cn2ncnc(Nc3cc(NC(=O)c4cccc(N5CCN(C)CC5)c4)ccc3C)c2c1C | 924 nM | – | – | –
14 | Cc1ccc(NC(=O)c2cc(F)cc(N3CCOCC3)c2)cc1Nc1ncnn2cc(C(N)=O)c(C)c12 | 3 nM | – | 19 nM | –
15 | Cc1ccc(NC(=O)c2ccnc(N3CCOCC3)c2)cc1Nc1ncnn2cc(C(=O)N[C@@H](C)c3ccccc3)c(C)c12 | – | – | 43 nM | 89%

Now from value to compound, other results behind:

Row | IC50 [1] | Ki [1] | SMILES | IC50 (PBMC) | inhibition in vivo at 10 mg/kg (Mus musculus)
16 | 2 nM | – | COC[C@H](C)NC(=O)c1cn2ncnc(Nc3cc(NC(=O)c4cc(F)cc(N5CCOCC5)c4)ccc3C)c2c1C (stereo in doubt; 16) | – | –
17 | 32 nM | – | Cc1ccc(NC(=O)c2cccc(C(F)(F)F)c2)cc1Nc1ncnn2cc(C(=O)N[C@@H](C)c3ccccc3)c(C)c12 | 72 nM | –
18 | – | 0.98 nM | CCNC(=O)c1cn2ncnc(Nc3cc(NC(=O)c4cccc(N5CCOCC5)c4)ccc3C)c2c1C | 45 nM | 84%
19 | 10 nM | – | Cc1ccc(NC(=O)c2cc(F)cc(N3CCOCC3)c2)cc1Nc1ncnn2cc(C(=O)NCCN(C)C)c(C)c12 | 18 nM | –
20 | 13 nM | – | Cc1ccc(C(=O)Nc2ccc(C)c(Nc3ncnn4cc(C(=O)N[C@@H](C)c5ccccc5)c(C)c34)c2)cc1 | 313 nM | –
21 | 23 nM | – | Cc1ccc(NC(=O)c2cc(F)cc(N3CCOCC3)c2)cc1Nc1ncnn2cc(C(=O)N[C@H](C)c3ccccc3)c(C)c12 | 48 nM | –
22 | 2 nM | – | CCOC(=O)c1cn2ncnc(Nc3cc(NC(=O)c4cc(F)cc(N5CCOCC5)c4)ccc3C)c2c1C | 4 nM | –
23 | 19 nM | – | Cc1ccc(NC(=O)c2ccccc2)cc1Nc1ncnn2cc(C(=O)N[C@@H](C)c3ccccc3)c(C)c12 | 52 nM | –
24 | > 1000 nM | – | Cc1ccc(NC(=O)c2cc(C(F)(F)F)cc(C(F)(F)F)c2)cc1Nc1ncnn2cc(C(=O)N[C@@H](C)c3ccccc3)c(C)c12 | – | –
25 | 16 nM | – | CCNC(=O)c1cn2ncnc(Nc3cc(NC(=O)c4cccc(N5CCCC5=O)c4)ccc3C)c2c1C | 633 nM | –
26 | 5 nM | – | CCCNC(=O)c1cn2ncnc(Nc3cc(NC(=O)c4cc(F)cc(N5CCOCC5)c4)ccc3C)c2c1C | 4 nM | –
27 | 2 nM | – | COC[C@H](C)NC(=O)c1cn2ncnc(Nc3cc(NC(=O)c4cc(F)cc(N5CCOCC5)c4)ccc3C)c2c1C (stereo in doubt; 39) | 7 nM | –
28 | 27 nM | – | Cc1ccc(NC(=O)c2cc(F)cc(N3CCOCC3)c2)cc1Nc1ncnn2ccc(C)c12 | 98 nM | –
29 | – | 0.42 nM | CCNC(=O)c1cn2ncnc(Nc3cc(NC(=O)c4cc(F)cc(N5CCOCC5)c4)ccc3C)c2c1C | 2 nM | –
30 | – | 3.4 nM | Cc1ccc(NC(=O)c2ccc(C#N)cc2)cc1Nc1ncnn2cc(C(=O)N[C@@H](C)c3ccccc3)c(C)c12 | 11 nM | –
31 | 7 nM | – | CCNC(=O)c1cn2ncnc(Nc3cc(NC(=O)c4cccc(-n5ccnc5)c4)ccc3C)c2c1C | 126 nM | –
32 | 23 nM | – | CCNC(=O)c1cn2ncnc(Nc3cc(NC(=O)c4ccc(C#N)cc4)ccc3C)c2c1C | 46 nM | –
33 | 63 nM | – | Cc1ccc(NC(=O)c2cc(F)cc(N3CCOCC3)c2)cc1Nc1ncnn2cc(C(=O)N(C)C)c(C)c12 | 212 nM | –

Source: ChEMBL document CHEMBL1144780, “Synthesis and SAR of new pyrrolo[2,1-f][1,2,4]triazines as potent p38 alpha MAP kinase inhibitors” (Bioorg Med Chem Lett, 2008)
